Results on five molecules are retold here after paper PMC11964602 (Bioactive Materials, 2025).

In general, viability refers to a read-out of living cells in per cent, often relative to untreated cells. The Kd is the concentration at which binding is half-saturated. Low readings indicate tighter binding, high ones weaker binding. By stoichiometry N is commonly meant the number of molecules, sites or subunits per partner or assembly.

Series [1] deals with HUVECs. As to the kind of experiment: Wound healing assay. The settings on record: 25 μg/mL, 8 h, vs control. The format is cell-based, human. In outline: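 A confluent HUVEC monolayer was scratched with a sterile 200 μL pipette tip and debris washed off with PBS. Medium containing peptide at 25 μg/mL was added, and cells migrated 8 h at 37 °C. Bright-field images were taken at 0 and 8 h and wound areas measured by image analysis. Percent closure was computed from initial area minus 8-h area. Three experiments were run, each in triplicate wells.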

Series [2] is described as follows: Cytotoxicity assay. The format is cell-based, human. An outline of the steps:
(§1)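 Cells seeded at 10,000 per well and grown 24 h. They were then given medium containing 6.25–50 μg/mL peptide, with medium alone as control, for 24 h at 37 °C, 5% CO2. CCK-8 reagent was added and incubated 1 h at 37 °C, and absorbance read at 450 nm. Cytotoxicity was calculated from the OD values.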

For series [3], the system named is HUVECs. As to the kind of experiment: Cytotoxicity assay. The following applies: HUVECs; 6.25–50 μg/mL; 24 h. The format is cell-based, human. In outline: as §1
Series [4] is described as follows: Cytotoxicity assay. The format is cell-based, mouse. In outline: as §1
Series [5] relates to NIH/3T3. As to the kind of experiment: Cytotoxicity assay. The format is cell-based, mouse. The following applies: NIH/3T3; 6.25–50 μg/mL; 24 h. An outline of the steps:
as §1

The subject of series [6] is HUVECs. As to the kind of experiment: Tube formation assay with H2O2-generated ROS. The format is cell-based, human. The following applies: 25 μg/mL, 24 h. An outline of the steps: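 Confluent HUVECs were harvested and seeded at 1 × 10^4 cells per chamber on basement membrane matrix (Geltrex)-coated chamber slides. ROS groups received H2O2 (200 μM solution). Parent and metabolite peptides were each at 25 μg/mL in medium. After 24 h incubation, tubular networks were imaged by bright-field microscopy and tube parameters quantified by image analysis.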

Series [7] has as its system rat RBCs. The experiment in a line: Hemolysis assay. The following applies: 62.5–1000 μg/mL, 37 °C, 30 min. The format is cell-based. An outline of the steps: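 Rat RBCs in glycine-buffered stabilizing saline were exposed to test peptide at 62.5, 125, 250, 500 or 1000 μg/mL for 30 min at 37 °C in a water bath, then centrifuged. Supernatant absorbance was read at 540 nm. RBCs in stabilizing buffer defined 0% hemolysis and 0.1% SDS (final) defined 100%.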

The test system of series [8] is CPB, porcine carboxypeptidase. The settings on record: cited from earlier work.
Series [9] concerns the target SARS-CoV-2 main protease (M^pro) (SARS-CoV-2 (Wuhan-Hu-1 isolate)) (UniProt P0DTD1).
In series [10] the target is T1, SARS-CoV-2 main protease (M^pro) (SARS-CoV-2 (Wuhan-Hu-1 isolate), UniProt P0DTD1). As to the kind of experiment: cell-based or functional assay.
Series [11] addresses T1, SARS-CoV-2 main protease (M^pro). The experiment in a line: ITC.

Like-named read-outs stand apart in the source and are kept apart here. Where no end group is shown, it is not given here. Some results are limits rather than exact numbers.

Take `CC[C@H](C)[C@H](NC(=O)[C@H](CCC(=O)O)NC(=O)[C@H](C)NC(=O)[C@H](CCSC)NC(=O)[C@H](CC(=O)O)NC(=O)[C@@H]1CCCN1C(=O)[C@H](CCCCN)NC(=O)[C@H](CC(=O)O)NC(=O)[C@H](CO)NC(C)=O)C(=O)N[C@@H](CCC(=O)O)C(=O)N[C@@H](CCCCN)C(=O)N[C@@H](Cc1ccccc1)C(=O)N[C@@H](CC(=O)O)C(=O)N[C@@H](CCCCN)C(=O)N[C@@H](CO)C(=O)N[C@@H](CCCCN)C(=O)N[C@@H](CC(C)C)C(=O)N[C@@H](CCCCN)C(=O)N[C@@H](CCCCN)C(=O)N[C@H](C(=O)N[C@@H](CCC(=O)O)C(=O)N[C@H](C(=O)N[C@@H](CCC(N)=O)C(=O)N[C@@H](CCC(=O)O)C(=O)N[C@@H](CCCCN)C(=O)N[C@@H](CC(N)=O)C(=O)N1CCC[C@H]1C(=O)N[C@@H](CC(C)C)C(=O)N1CCC[C@H]1C(=O)N[C@@H](CO)C(=O)N[C@@H](CCCCN)C(=O)N[C@@H](CCC(=O)O)C(=O)N[C@H](C(=O)N[C@H](C(=O)N[C@@H](CCC(=O)O)C(=O)N[C@@H](CCC(N)=O)C(=O)N[C@@H](CCC(=O)O)C(=O)N[C@@H](CCCCN)C(=O)N[C@@H](CCC(N)=O)C(=O)N[C@@H](C)C(=O)NCC(=O)N[C@@H](CCC(=O)O)C(=O)N[C@@H](CO)C(=O)O)[C@@H](C)CC)[C@@H](C)O)[C@@H](C)O)[C@@H](C)O` [Ac-Tβ4, Acetyl-thymosin β4]: the wound closure result in [1] is “significantly enhanced wound closure”. Further, the viability in [2] and in series [4] was greater than 90% in each case. In addition, the cytotoxicity result in series [3] and in [5] was “No cytotoxicity” each time. Moreover, in series [6], the “tube formation under H2O2 (ROS scavenging)” value is listed as “failed to mitigate ROS-induced damage”. Moreover, in series [7], the “hemolytic activity, OD values compared to 0.1 % SDS” value was less than 1.5%.

For the molecule “Ac-Tβ4_31-43: peptide metabolite of Ac-Tβ4, amino acids 31-43 (KETIEQEKQAGES; Thymosin beta-4; UniProt P62328 32-44, looked up, fragment)”, the “detected as metabolite of Ac-Tβ4: CPB” value in [8] is “D ^a”.

With FDKS peptide, in [9], the IC50 of inhibition of SARS-CoV-2 M^pro, FRET-based enzymatic assay came out at 63.2 µM.

B1: Ac-Tβ_(1-14), acetyl-thymosin β4 (amino acids 1-14) (peptide)
peptide: Ac-SDKPDMAEIEKFDK
Take B1: in series [10], the “IC50 of inhibition of SARS-CoV-2 M^pro, FRET-based enzymatic assay” value was found to be 26.1 µM. In addition, in series [11], the equilibrium dissociation constant (Kd) came to 19.4 µM, the dH amounted to 40.3 kcal/mol and the “stoichiometry N” value amounted to 1.05.

B2: Ac-Tβ_(1-17), acetyl-thymosin β4 (amino acid 1-17) (peptide)
peptide: Ac-SDKPDMAEIEKFDKSKL
As for B2, the “IC50 of inhibition of SARS-CoV-2 M^pro, FRET-based enzymatic assay” value in [10] came to 22.4 µM. In addition, in series [11], the Kd was 22 µM, the dH was -11.4 kcal/mol and the “stoichiometry N” value amounted to 0.87.
